# Results published in ChEMBL document CHEMBL3414569, “Amino acid modified xanthone derivatives: novel, highly promising membrane-active antimicrobials for multidrug-resistant Gram-positive bacterial infections” (J Med Chem, 2015).
# Calls of active or inactive are those of the source.
# Key:
# Streptococcus = experiment: Antimicrobial activity against Streptococcus isolates by broth macrodilution method; type: functional
# Mus musculus [1] = experiment: Toxicity in C57BL6 mouse eye assessed as effect on corneal clarity at 3 mg/ml applied topically 5 times/day for 4 days by slit lamp biomicroscopy; type: organism-based, Cornea; conditions: in vivo, topical_or_ocular, 96 h
# Method in brief: (§1)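 Three healthy wild-type C57BL6 mice (6−8 weeks) per treatment received 0.5, 1 or 3 mg/mL compound in 10 mM PBS. Applied topically to the eye 5 times/day for 4 days. Corneal clarity checked daily through day 4 by slit-lamp biomicroscopy; histological sections also inspected.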
# Bacillus cereus = experiment: Antimicrobial activity against Bacillus cereus ATCC 11778 by broth macrodilution method; type: functional
# Method in brief: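 CLSI broth macrodilution in Mueller Hinton broth. Inoculum was made by direct colony suspension from colonies on an 18−20 h tryptic soy agar plate. The value is the MIC.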
# Mus musculus [2] = experiment: Toxicity in C57BL6 mouse eye assessed as induction of toxicity related clinical signs at 3 mg/ml applied topically 5 times/day for 4 days; type: organism-based; conditions: in vivo, topical_or_ocular, 96 h; method in brief: as §1
# [3] = Selectivity index, ratio of HC50 for induction of hemolysis in New Zealand white rabbit RBC to MIC for Staphylococcus aureus DM09809R
# Mus musculus [4] = experiment: Toxicity in C57BL6 mouse eye assessed as inflammatory response at 3 mg/ml applied topically 5 times/day for 4 days by slit lamp biomicroscopy; type: organism-based; conditions: in vivo, topical_or_ocular, 96 h; method in brief: as §1
# Staphylococcus aureus [5] = experiment: Antimicrobial activity against methicillin resistant Staphylococcus aureus DM09809R by broth macrodilution method; type: functional
# Method in brief: (§2)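 Broth macrodilution MIC in Mueller Hinton broth following CLSI guidelines. Inoculum was prepared by direct colony suspension from an 18−20 h tryptic soy agar plate.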
# Mus musculus [6] = experiment: Toxicity in C57BL6 mouse eye assessed as effect on wound closure at 3 mg/ml applied topically 5 times/day for 4 days by slit lamp biomicroscopy; type: organism-based; conditions: in vivo, topical_or_ocular, 96 h
# Staphylococcus aureus [7] = experiment: Bactericidal activity against methicillin resistant Staphylococcus aureus DM21455 assessed as induction of bacterial killing at 2 times MIC after 30 mins by cell counting based time kill assay; type: functional
# Method in brief: (§3)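 Time-kill at 35 °C with colonies taken from an 18−20 h tryptic soy agar plate and suspended in CA-MHB at 10^5−10^6 CFU/mL, then drug added. Aliquots taken at set times were diluted 10-fold serially in D/E neutralization broth, spread on tryptic soy agar, incubated 48−72 h at 35 °C, and colonies counted. Strains: MRSA DM21455, vanA and vanB VRE.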
# Enterococcus [8] = experiment: Antimicrobial activity against vancomycin-resistant Enterococcus isolates by broth macrodilution method; type: functional
# Lipid bilayer [9] = experiment: Induction of vesicle leakage in DOPC large unilamellar vesicles assessed as calcein release at 1/16 compound to lipid ratio by fluorescence assay; type: functional
# Method in brief: (§4)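 100 nm LUVs (DOPE/DOPG 75/25 or DOPC) made by film hydration in 80 mM calcein, 50 mM HEPES, 100 mM NaCl, 0.3 mM EDTA, pH 7.4. Then 7 freeze–thaw cycles, 15 extrusions and Sephadex G-50 clean-up. Compound added from DMF (<0.2%) at 50 μM final phospholipid. Fluorescence read at ex 490/em 520 nm for 30 min; 0.1% Triton X-100 set 100% lysis; three independent experiments.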
# Staphylococcus aureus [10] = experiment: Antimicrobial activity against Staphylococcus aureus DM4001 by broth macrodilution method; type: functional; method in brief: as §2
# Staphylococcus aureus [11] = experiment: Antimicrobial activity against methicillin sensitive Staphylococcus aureus isolates by broth macrodilution method; type: functional
# Corynebacterium jeikeium = experiment: Antimicrobial activity against Corynebacterium jeikeium isolates by broth macrodilution method; type: functional
# Staphylococcus aureus [12] = experiment: Antimicrobial activity against multidrug resistant Staphylococcus aureus isolates by broth macrodilution method; type: functional
# Staphylococcus aureus [13] = experiment: Antimicrobial activity against vancomycin-intermediate sensitive Staphylococcus aureus isolates by broth macrodilution method; type: functional
# Staphylococcus aureus [14] = experiment: Antimicrobial activity against Staphylococcus aureus ATCC 29213 at 0.5 times MIC measured after 17 passages by multistep passage drug resistance selection study relative to wild type Staphylococcus aureus ATCC 29213 before passage; type: functional
# Method in brief: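 Multipassage selection in S. aureus ATCC29213 across an eight-concentration dilution series. Growth was read after 20−22 h. Bacteria growing at 0.5 × MIC were repassaged into a fresh series, 17 passages in total. Resistance was defined as a more than 4-fold rise over the initial MIC.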
# Lipid bilayer [15] = experiment: Binding affinity to DOPC large unilamellar vesicles by 1D 1H NMR spectroscopy
# Method in brief: (§5)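 Liposomes prepared as for the leakage LUVs: 30 mM DOPE/DOPG (75:25) or 30 mM DOPC. 1D 1H spectra of 1 mM compound recorded in water and in each liposome type at 600 MHz, 25 °C.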
# Staphylococcus aureus [16] = experiment: Antimicrobial activity against Staphylococcus aureus ATCC 29213 by broth macrodilution method; type: functional; method in brief: as §2
# Staphylococcus aureus [17] = experiment: Antimicrobial activity against Staphylococcus aureus ATCC 29213 in absence of 4% BSA by broth macrodilution method; type: functional; method in brief: as §2
# Lipid bilayer [18] = experiment: Binding affinity to DOPE/DOPG large unilamellar vesicles by 1D 1H NMR spectroscopy; method in brief: as §5
# Staphylococcus aureus [19] = experiment: Antimicrobial activity against teicoplanin intermediate resistant Staphylococcus aureus isolates by broth macrodilution method; type: functional
# [20] = Selectivity index, ratio of HC50 for induction of hemolysis in New Zealand white rabbit RBC to MIC for Bacillus cereus ATCC 11778
# [21] = Induction of hemolysis in New Zealand white rabbit RBC after 1 hr; type: cell-based, Oryctolagus cuniculus, Erythrocyte; conditions: New Zealand white, red blood cells (RBC)
# Method in brief: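 Fresh red blood cells isolated from New Zealand white rabbits. Lysis measured over a compound concentration series; HC50 taken as the concentration lysing 50% of RBCs.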
# [22] = Selectivity index, ratio of HC50 for induction of hemolysis in New Zealand white rabbit RBC to MIC for Staphylococcus aureus DM4001
# Staphylococcus aureus [23] = experiment: Antimicrobial activity against methicillin resistant Staphylococcus aureus isolates by broth macrodilution method; type: functional
# [24] = Selectivity index, ratio of HC50 for induction of hemolysis in New Zealand white rabbit RBC to MIC for Staphylococcus aureus DM21455
# Enterococcus [25] = experiment: Antimicrobial activity against vancomycin-sensitive Enterococcus isolates by broth macrodilution method; type: functional
# Listeria monocytogenes = experiment: Antimicrobial activity against Listeria monocytogenes isolates by broth macrodilution method; type: functional
# [26] = tested on: Staphylococcus epidermidis; experiment: Antimicrobial activity against Staphylococcus epidermidis isolates by broth macrodilution method; type: functional
# Staphylococcus aureus [27] = experiment: Antimicrobial activity against methicillin resistant Staphylococcus aureus DM21455 in presence of 4% BSA by broth macrodilution method; type: functional
# Method in brief: (§6)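 MIC by CLSI broth macrodilution in Mueller Hinton broth, with BSA added to the bacterial suspension at a final 4% w/v. Inoculum was made by direct colony suspension from an 18−20 h tryptic soy agar plate.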
# [28] = Retention time of the compound; type: physicochemical
# Method in brief: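 Reverse-phase HPLC of 20 μL injections of a 10 μg/mL sample at 1 mL/min. Gradient: 5−55% ACN over 5 min, then 55−95% over 15 min.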
# Staphylococcus aureus [29] = experiment: Antimicrobial activity against Staphylococcus aureus ATCC 29213 infected in mouse cornea infection model assessed as reduction in viable bacterial count at 0.3% solution applied topically 5 times/day dosed 1 day after infection relative to control; type: functional
# Method in brief: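 Mouse cornea given three superficial 1 mm scratches on one eye under ketamine/xylazine, then 10 μL of S. aureus ATCC 29213 suspension (1 × 10^8 CFU/mL in USP phosphate buffer) applied topically. Treated topically 5 times/day from day 1 postinfection; PBS negative control; 4 mice/group killed on days 1, 2 and 3. Corneas homogenized in 0.9% NaCl with 0.25% BSA, plated in duplicate on TSA (48 h, 35 °C); log10 CFU/cornea.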
# Staphylococcus aureus [30] = experiment: Antimicrobial activity against methicillin resistant Staphylococcus aureus DM21455 by broth macrodilution method; type: functional; method in brief: as §2
# Staphylococcus aureus [31] = experiment: Bactericidal activity against methicillin resistant Staphylococcus aureus DM21455 assessed as induction of bacterial killing at 1 times MIC after 1 hr by cell counting based time kill assay; type: functional; method in brief: as §3
# Lipid bilayer [32] = experiment: Induction of vesicle leakage in DOPE/DOPG large unilamellar vesicles assessed as calcein release at 1/16 compound to lipid ratio by fluorescence assay; type: functional; method in brief: as §4
# Staphylococcus aureus [33] = experiment: Antimicrobial activity against methicillin resistant Staphylococcus aureus DM21455 in absence of 4% BSA by broth macrodilution method; type: functional; method in brief: as §2
# Staphylococcus aureus [34] = experiment: Antimicrobial activity against Staphylococcus aureus ATCC 29213 in presence of 4% BSA by broth macrodilution method; type: functional; method in brief: as §6
# Staphylococcus aureus [35] = experiment: Antimicrobial activity against epidemic methicillin resistant Staphylococcus aureus isolates by broth macrodilution method; type: functional
# Enterococcus [36] = experiment: Bactericidal activity against vancomycin-resistant Enterococcus isolates assessed as reduction in bacterial count 2048 ug/mL after 24 hrs by cell counting based time assay; type: functional, organism-based; method in brief: as §3
# Enterococcus [37] = experiment: Bactericidal activity against vancomycin-resistant Enterococcus isolates assessed as reduction in bacterial count 2048 ug/mL after 2 hrs by cell counting based time assay; type: functional, organism-based; method in brief: as §3
# Staphylococcus aureus [38] = experiment: Bactericidal activity against Staphylococcus aureus DM21455 assessed as reduction in bacterial count 2048 ug/mL after 24 hrs by cell counting based time assay; type: functional, organism-based; method in brief: as §3
# Staphylococcus aureus [39] = experiment: Bactericidal activity against Staphylococcus aureus DM21455 assessed as reduction in bacterial count 2048 ug/mL after 2 hrs by cell counting based time assay; type: functional, organism-based; method in brief: as §3
smiles,measurement,setting,value
COC(=O)[C@H](CCCNC(=N)N)NC(=O)COc1cc2oc3cc(OCC(=O)N[C@@H](CCCNC(=N)N)C(=O)OC)c(OC)c(CC=C(C)C)c3c(=O)c2c(O)c1CC=C(C)C,MIC,Streptococcus,4 µg/mL
same,Activity,Mus musculus [1],Non-toxic
same,MIC,Bacillus cereus,2 µg/mL
same,Activity,Mus musculus [2],Non-toxic
same,Selectivity Index,[3],77
same,Activity,Mus musculus [4],Non-toxic
same,MIC,Staphylococcus aureus [5],3 µg/mL
same,Activity,Mus musculus [6],Non-toxic
same,Activity,Staphylococcus aureus [7],99.9%
same,MIC,Enterococcus [8],2 µg/mL
same,Activity,Lipid bilayer [9],32%
same,MIC,Staphylococcus aureus [10],2 µg/mL
same,MIC,Staphylococcus aureus [11],2 µg/mL
same,MIC,Corynebacterium jeikeium,4 µg/mL
same,MIC,Staphylococcus aureus [12],2 µg/mL
same,MIC,Staphylococcus aureus [13],4 µg/mL
same,Activity,Staphylococcus aureus [14],Active
same,Activity,Lipid bilayer [15],inactive
same,MIC,Staphylococcus aureus [16],3 µg/mL
same,MIC,Staphylococcus aureus [17],1.56 µg/mL
same,Activity,Lipid bilayer [18],Active
same,MIC,Staphylococcus aureus [19],2 µg/mL
same,Selectivity Index,[20],77
same,HC50 at 1 h,[21],232 µg/mL
same,Selectivity Index,[22],77
same,MIC,Staphylococcus aureus [23],2 µg/mL
same,Selectivity Index,[24],77
same,MIC,Enterococcus [25],2 µg/mL
same,MIC,Listeria monocytogenes,4 µg/mL
same,MIC,[26],2 µg/mL
same,MIC,Staphylococcus aureus [27],6.25 µg/mL
same,Retention_time,[28],7.96 min
same,inhibition (INH),Staphylococcus aureus [29],99.7%
same,MIC,Staphylococcus aureus [30],3 µg/mL
same,Activity,Staphylococcus aureus [31],99.9%
same,Activity,Lipid bilayer [32],68%
same,MIC,Staphylococcus aureus [33],3.12 µg/mL
same,MIC,Staphylococcus aureus [34],3.12 µg/mL
same,MIC,Staphylococcus aureus [35],2 µg/mL
CN[C@H](CC(C)C)C(=O)N[C@H]1C(=O)N[C@@H](CC(N)=O)C(=O)N[C@H]2C(=O)N[C@H]3C(=O)N[C@H](C(=O)N[C@H](C(=O)O)c4cc(O)cc(O)c4-c4cc3ccc4O)[C@H](O)c3ccc(c(Cl)c3)Oc3cc2cc(c3O[C@@H]2O[C@H](CO)[C@@H](O)[C@H](O)[C@H]2O[C@H]2C[C@](C)(N)[C@H](O)[C@H](C)O2)Oc2ccc(cc2Cl)[C@H]1O [VANCOMYCIN],Activity,Enterococcus [36],inactive
same,MIC,Streptococcus,0.5 µg/mL
same,MIC,Enterococcus [8],8 µg/mL
same,MIC,Corynebacterium jeikeium,0.5 µg/mL
same,Activity,Enterococcus [37],inactive
same,Activity,Staphylococcus aureus [38],inactive
same,Activity,Staphylococcus aureus [39],inactive
same,MIC,Staphylococcus aureus [17],0.78 µg/mL
same,MIC,Enterococcus [25],1 µg/mL
same,MIC,Listeria monocytogenes,0.5 µg/mL
same,MIC,Staphylococcus aureus [27],0.78 µg/mL
same,MIC,Staphylococcus aureus [33],0.78 µg/mL
same,MIC,Staphylococcus aureus [34],1.56 µg/mL
